Reference: ChEMBL document CHEMBL1122172, “Syntheses and diuretic activity of 1,2-dihydro-2-(3-pyridyl)-3H-pyrido[2,3-d]pyrimidin-4-one and related compounds” (1982)
Where “and” joins values, the source holds several entries; their conditions need not be identical. Equal values may be shown once.

Tests used:
Assay type in all cases: functional, Urine
Rattus norvegicus [1] = assay: Total K+ milliequivalents excretion in diuretic test at the dose of 150 mg/kg
Rattus norvegicus [2] = assay: Total Cl- milliequivalents excretion in diuretic test at the dose of 150 mg/kg
Rattus norvegicus [3] = assay: Diuretic activity by measuring the urinary output at the dose of 150 mg/kg
In short: (§1)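 Groups of eight male Sprague–Dawley-derived rats, fasted 18 h with water ad libitum, received oral doses by dosing needle in 5% acacia–isotonic saline; the vehicle served as control. Rats were placed in metabolism cages with no food or water, and urine was collected for 5 h. Bladders were then emptied by pulling at the tail base (modified Lipschitz method).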

Rattus norvegicus [4] = assay: Total Na+ milliequivalents excretion in diuretic test at the dose of 150 mg/kg
Rattus norvegicus [5] = assay: Total Cl- milliequivalents excretion in diuretic test at the dose of 25 mg/kg
In short: (§2)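 Male Sprague–Dawley rats (195–225 g) were fasted and deprived of water for 18 h. The compound was given orally, dissolved in 25 mL/kg saline; controls got saline alone. Groups of eight were housed as pairs in metabolism cages. Urine volume was read at 2 and 5 h, with total Na+, Cl− and K+ mequiv excreted. Values are mean ± SEM, N = 8.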

Rattus norvegicus [6] = assay: Diuretic activity by measuring the urinary output at the dose of 25 mg/kg; in short: as §2
Rattus norvegicus [7] = assay: Total K+ milliequivalents excretion in diuretic test at the dose of 25 mg/kg; in short: as §2
Rattus norvegicus [8] = assay: Diuretic activity by measuring the urinary output at the dose of 75 mg/kg; in short: as §1
Rattus norvegicus [9] = assay: Total Cl- milliequivalents excretion in diuretic test at the dose of 75 mg/kg
Rattus norvegicus [10] = assay: Total Na+ milliequivalents excretion in diuretic test at the dose of 25 mg/kg; in short: as §2
Rattus norvegicus [11] = assay: Total K+ milliequivalents excretion in diuretic test at the dose of 75 mg/kg
Rattus norvegicus [12] = assay: Total Na+ milliequivalents excretion in diuretic test at the dose of 75 mg/kg
Rattus norvegicus [13] = assay: Total Na+ milliequivalents excretion in diuretic test at the dose of 50 mg/kg
Rattus norvegicus [14] = assay: Total K+ milliequivalents excretion in diuretic test at the dose of 50 mg/kg
Rattus norvegicus [15] = assay: Diuretic activity by measuring the urinary output at the dose of 50 mg/kg; in short: as §1
Rattus norvegicus [16] = assay: Total Cl- milliequivalents excretion in diuretic test at the dose of 50 mg/kg
Rattus norvegicus [17] = assay: Diuretic activity by measuring the urinary output at the dose of 20 mg/kg; in short: as §1
Rattus norvegicus [18] = assay: Diuretic activity by measuring the urinary output at the dose of 40 mg/kg; in short: as §1
Rattus norvegicus [19] = assay: Total K+ milliequivalents excretion in diuretic test at the dose of 27 mg/kg
In short: (§3)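 Oral dosing was in 25 mL/kg saline to male Sprague–Dawley rats (195–225 g) after 18 h without food or water, with saline-only controls. Groups of eight were kept two per metabolism cage. Urinary Na+, Cl− and K+ were reported as total mequiv excreted, with electrolyte analysis done externally. Values are mean ± SEM of two rats per cage, N = 8.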

Rattus norvegicus [20] = assay: Total Cl- milliequivalents excretion in diuretic test at the dose of 9 mg/kg; in short: as §3
Rattus norvegicus [21] = assay: Diuretic activity by measuring the urinary output after 2 hr at the dose of 9 mg/kg
In short: (§4)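 Male Sprague–Dawley rats (195–225 g) were fasted and deprived of water for 18 h, then dosed orally with compound dissolved in 25 mL/kg saline. Controls got 25 mL/kg saline alone. Groups of eight were used, housed two rats per metabolism cage right after dosing. Urine volume was collected at 2 h and 5 h after dosing. Values are mean ± SEM per cage pair, N = 8.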

Rattus norvegicus [22] = assay: Total Na+ milliequivalents excretion in diuretic test at the dose of 3 mg/kg; in short: as §3
Rattus norvegicus [23] = assay: Total Cl-mequiv excretion in diuretic test at the dose of 3 mg/kg; in short: as §2
Rattus norvegicus [24] = assay: Total Na+ milliequivalents excretion in diuretic test at the dose of 9 mg/kg; in short: as §3
Rattus norvegicus [25] = assay: Diuretic activity by measuring the urinary output after 5 hr at the dose of 27 mg/kg; in short: as §4
Rattus norvegicus [26] = assay: Total K+ milliequivalents excretion in diuretic test at the dose of 12 mg/kg; in short: as §2
Rattus norvegicus [27] = assay: Total K+ milliequivalents excretion in diuretic test at the dose of 3 mg/kg; in short: as §3
Rattus norvegicus [28] = assay: Diuretic activity by measuring the urinary output after 5 hr at the dose of 9 mg/kg; in short: as §4
Rattus norvegicus [29] = assay: Diuretic activity by measuring the urinary output after 2 hr at the dose of 12 mg/kg; in short: as §2
Rattus norvegicus [30] = assay: Diuretic activity by measuring the urinary output after 5 hr at the dose of 3 mg/kg; in short: as §4
Rattus norvegicus [31] = assay: Total Na+ milliequivalents excretion in diuretic test at the dose of 12 mg/kg; in short: as §2
Rattus norvegicus [32] = assay: Total Cl- milliequivalents excretion in diuretic test at the dose of 1 mg/kg; in short: as §2
Rattus norvegicus [33] = assay: Total K+ milliequivalents excretion in diuretic test at the dose of 9 mg/kg; in short: as §3
Rattus norvegicus [34] = assay: Total Na+ milliequivalents excretion in diuretic test at the dose of 27 mg/kg; in short: as §3
Rattus norvegicus [35] = assay: Total Na+ milliequivalents excretion in diuretic test at the dose of 1 mg/kg; in short: as §2
Rattus norvegicus [36] = assay: Diuretic activity by measuring the urinary output after 5 hr at the dose of 12 mg/kg; in short: as §2
Rattus norvegicus [37] = assay: Diuretic activity by measuring the urinary output after 2 hr at the dose of 27 mg/kg; in short: as §4
Rattus norvegicus [38] = assay: Diuretic activity by measuring the urinary output after 2 hr at the dose of 3 mg/kg; in short: as §4
Rattus norvegicus [39] = assay: Total K+ milliequivalents excretion in diuretic test at the dose of 1 mg/kg; in short: as §2
Rattus norvegicus [40] = assay: Diuretic activity by measuring the urinary output after 2 hr at the dose of 1 mg/kg; in short: as §2
Rattus norvegicus [41] = assay: Total Cl- milliequivalents excretion in diuretic test at the dose of 12 mg/kg; in short: as §2
Rattus norvegicus [42] = assay: Total Cl- milliequivalents excretion in diuretic test at the dose of 27 mg/kg; in short: as §3

CC1(C(=O)NCc2cccnc2)NC(=O)c2ccccc2N1 (centres undefined)
Excretion (Rattus norvegicus [1]): 0.5 m equiv | Excretion (Rattus norvegicus [2]): 1.5 m equiv | Control (Rattus norvegicus [3]): 120% | Excretion (Rattus norvegicus [4]): 1.4 m equiv

O=C1NC(c2ccccc2)Nc2ncccc21 (centres undefined)
Excretion (Rattus norvegicus [5]): 1.4 m equiv | Control (Rattus norvegicus [6]): 114% | Excretion (Rattus norvegicus [7]): 0.5 m equiv | Control (Rattus norvegicus [8]): 146% | Excretion (Rattus norvegicus [9]): 1.8 m equiv | Excretion (Rattus norvegicus [10]): 1.3 m equiv

CN(C)C(=O)C1(C)NC(=O)c2ccccc2N1 (centres undefined)
Excretion (Rattus norvegicus [1]): 0.4 m equiv | Excretion (Rattus norvegicus [2]): 1.4 m equiv | Control (Rattus norvegicus [3]): 100% | Excretion (Rattus norvegicus [4]): 1.1 m equiv

O=C1NC(c2cccnc2)Nc2nccnc21 (centres undefined)
Excretion (Rattus norvegicus [11]): 0.4 m equiv | Control (Rattus norvegicus [8]): 97% | Excretion (Rattus norvegicus [12]): 1.2 m equiv | Excretion (Rattus norvegicus [9]): 1.2 m equiv

Nc1ccc(C2NC(=O)c3cccnc3N2)cc1 (centres undefined)
Excretion (Rattus norvegicus [13]): 1.5 m equiv | Excretion (Rattus norvegicus [14]): 0.5 m equiv | Control (Rattus norvegicus [15]): 128% | Excretion (Rattus norvegicus [16]): 1.5 m equiv

O=C1NC(c2cccnc2)Nc2ccccc21 (centres undefined)
Excretion (Rattus norvegicus [5]): 1.1 m equiv | Control (Rattus norvegicus [6]): 96% | Excretion (Rattus norvegicus [7]): 0.4 m equiv | Excretion (Rattus norvegicus [10]): 1 m equiv

COC(OC)C1(C)NC(=O)c2ccccc2N1 (centres undefined)
Excretion (Rattus norvegicus [5]): 1.2 m equiv | Control (Rattus norvegicus [6]): 118% | Excretion (Rattus norvegicus [7]): 0.4 m equiv | Excretion (Rattus norvegicus [10]): 1.2 m equiv

O=C1NC(c2ccc([N+](=O)[O-])cc2)Nc2ncccc21 (centres undefined)
Excretion (Rattus norvegicus [5]): 1.3 m equiv | Control (Rattus norvegicus [6]): 110% | Excretion (Rattus norvegicus [7]): 0.4 m equiv | Control (Rattus norvegicus [8]): 115% | Excretion (Rattus norvegicus [12]; 75 mg/kg): 1.5 m equiv and 0.6 m equiv | Excretion (Rattus norvegicus [9]): 1.7 m equiv | Excretion (Rattus norvegicus [10]): 1.2 m equiv

NS(=O)(=O)c1cc(C(=O)O)c(NCc2ccco2)cc1Cl [FUROSEMIDE]
Control (Rattus norvegicus [17]): 444% | Control (Rattus norvegicus [18]): 517%

NS(=O)(=O)c1cc2c(cc1Cl)NCNS2(=O)=O [HYDROCHLOROTHIAZIDE]
Excretion (Rattus norvegicus [19]): 0.8 m equiv | Excretion (Rattus norvegicus [20]): 2.7 m equiv | Excretion (Rattus norvegicus [21]): 7.5 mL | Excretion (Rattus norvegicus [22]): 2.4 m equiv | Excretion (Rattus norvegicus [23]): 2.7 m equiv | Excretion (Rattus norvegicus [24]): 2.2 m equiv | Excretion (Rattus norvegicus [25]): 15.1 mL | Excretion (Rattus norvegicus [26]): 0.7 m equiv and 0.6 m equiv | Control (Rattus norvegicus [6]): 201% | Excretion (Rattus norvegicus [27]): 0.6 m equiv | Excretion (Rattus norvegicus [28]): 14.6 mL | Excretion (Rattus norvegicus [29]): 7.9 mL | Excretion (Rattus norvegicus [30]): 15.8 mL | Excretion (Rattus norvegicus [31]): 2.5 m equiv | Excretion (Rattus norvegicus [32]): 2.5 m equiv | Excretion (Rattus norvegicus [33]): 0.6 m equiv | Excretion (Rattus norvegicus [34]): 2.5 m equiv | Excretion (Rattus norvegicus [35]): 2 m equiv | Excretion (Rattus norvegicus [36]): 16 mL and 13.9 mL | Excretion (Rattus norvegicus [37]): 8.4 mL | Excretion (Rattus norvegicus [38]): 8.1 mL | Excretion (Rattus norvegicus [39]): 0.6 m equiv | Excretion (Rattus norvegicus [40]): 7.8 mL | Excretion (Rattus norvegicus [41]): 2.8 m equiv | Excretion (Rattus norvegicus [42]): 3 m equiv
